Measurements as given in ChEMBL document CHEMBL4350976, “Sequence modification of heptapeptide selected by phage display as homing device for HT-29 colon cancer cells to improve the anti-tumour activity of drug delivery systems” (Eur J Med Chem, 2019).
Where a SMILES comes first, the peptide text is derived from it. [ ]: non-standard residue; d: D form. The star is where a group is joined. X1 = COc1cccc2c1C(=O)c1c(O)c3c(c(O)c1C2=O)C[C@@](O)(/C(C)=N/OCC(=O)*)C[C@@H]3O[C@H]1C[C@H](N)[C@H](O)[C@H](C)O1; Phe(4-Cl) = N[C@@H](Cc1ccc(Cl)cc1)C(=O)O

How the values were obtained:
[1] = Stability in serum free medium at 30 uM incubated for 3 hrs by LC/MS analysis
Method in brief: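 Conjugates (30 μM) were incubated at 37 °C in serum-free medium. Samples were taken at 0 and 3 h, quenched with acetic acid, lyophilised, desalted on C18 spin columns and analysed by LC-MS.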

[2] = Stability in 2.5% fetal bovine serum containing medium at 30 uM measured after 24 hrs by LC/MS analysis; type: ADME, cell-free, Bos taurus; conditions: cattle
Method in brief: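 Conjugates (30 μM) were incubated at 37 °C in medium containing 2.5% FBS. Samples were taken at 0, 3, 6 and 24 h, quenched with acetic acid, lyophilised, desalted on C18 spin columns and analysed by LC-MS. Cleavage products were identified by mass.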

[3] = Drug metabolism in rat liver lysosomes homogenate assessed as increase in Dau = Aoa-Leu-OH metabolite formation at 0.05 ug/ul after 1 hr by LC-MS analysis; type: ADME, subcellular, Lysosome; conditions: tissue homogenate
Method in brief: (§1)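 Conjugates and rat liver lysosomal homogenate were each used at 0.05 µg/µL. Samples were taken at 0, 1, 3, 6 and 24 h. Metabolites were identified by LC-MS on a C18 column with a formic acid/acetonitrile gradient.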

[4] = Solubility of compound; type: physicochemical
HT-29 [5] = experiment: Cytostatic activity against human HT-29 cells preincubated for 24 hrs under serum free condition followed by compound washout and further incubation for 48 hrs in presence of serum by MTT assay; type: functional, cell-based
Method in brief: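 HT-29 cells were exposed to the compound for 24 h, washed, and kept a further 48 h. Viability was read by MTT. Absorbances were normalized to untreated controls and fitted by nonlinear regression to dose-response curves to give IC50.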

[6] = Drug uptake in human HT-29 cells assessed as increase in fluorescence intensity at 6.25 to 100 uM incubated for 3 hrs by flow cytometry; type: ADME, cell-based; conditions: ht-29, 3 h
Method in brief: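 HT-29 cells were incubated for 3 h with conjugates at 6.25–100 µM. Cellular uptake of Dau fluorescence was measured by flow cytometry, in duplicate.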

[7] = Drug metabolism in rat liver lysosomes homogenate assessed as Dau-containing metabolite formation at 0.05 ug/ul after 24 hrs by LC-MS analysis; type: ADME, subcellular, Lysosome; conditions: tissue homogenate; method in brief: as §1
[8] = Retention time of the compound using 0.1% TFA in water and 0.1% TFA in acetonitrile-water (80:20 v/v) as eluents by RP-HPLC analysis; type: physicochemical
Method in brief: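 Analytical RP-HPLC. Eluent A was 0.1% TFA in water and eluent B was 0.1% TFA in acetonitrile-water (80:20, v/v). Gradient: 0% B held to 5 min, then to 90% B at 50 min. Flow 1 mL/min, detection at 220 nm. The column was a Phenomenex Aeris Peptide XB-C18 (250×4.6 mm, 3.6 μm) or a Nucleosil C18 (5 μm, 100 Å, 250×4.6 mm), depending on the conjugate series.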

[9] = Drug uptake in human HT-29 cells at 100 uM incubated for 3 hrs by flow cytometry relative to control; type: ADME, cell-based; conditions: ht-29, 3 h
Method in brief: (§2)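 HT-29 cells were exposed to 100 µM conjugate for 3 h. Flow cytometry recorded the percentage of Dau-positive cells and the mean fluorescence intensity, in duplicate.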

[10] = Drug uptake in human HT-29 cells assessed as increase in fluorescence intensity at 25 uM incubated for 3 hrs by flow cytometry; type: ADME, cell-based; conditions: ht-29, 3 h
HT-29 [11] = experiment: Cytotoxicity against human HT-29 cells assessed as reduction in cell viability by measuring decrease in fluorescence intensity at 100 uM incubated for 3 hrs by flow cytometry; type: cell-based; conditions: ht-29, 3 h
[12] = Drug uptake in human HT-29 cells at 100 uM incubated for 3 hrs by flow cytometry; type: ADME, cell-based; conditions: ht-29, 3 h; method in brief: as §2

Structure (SMILES) | Stability [1] | Stability [2] | Drug metabolism [3] | solubility [4] | IC50 (HT-29 [5]) [µM] | Drug uptake [6] | Drug metabolism [7] | Retention time [8] [min] | Drug uptake [9] [%] | Drug uptake [10] | Activity (HT-29 [11]) | Drug uptake [12]
COc1cccc2c1C(=O)c1c(O)c3c(c(O)c1C2=O)C[C@@](O)(/C(C)=N/OCC(=O)N[C@@H](CC(C)C)C(=O)N[C@@H](CCCNC(=N)N)C(=O)N[C@@H](CCCNC(=N)N)C(=O)N[C@@H](Cc1ccc(O)cc1)C(=O)N[C@H](C(=O)N[C@@H](Cc1cnc[nH]1)C(=O)N[C@@H](CC(C)C)C(=O)N[C@@H](Cc1ccccc1)C(=O)N[C@@H](Cc1ccc(O)cc1)C(=O)N[C@@H](CC(C)C)C(=O)N[C@H](C(N)=O)[C@@H](C)O)C(C)C)C[C@@H]3O[C@H]1C[C@H](N)[C@H](O)[C@H](C)O1 (X1-LRRYVHLFYLT-NH2) | Stable | Stable | Metabolite_Detected | Soluble | 3.2 | Active | Metabolite_Detected | 30.7 to 32.3 |  |  |  | 
COc1cccc2c1C(=O)c1c(O)c3c(c(O)c1C2=O)C[C@@](O)(/C(C)=N/OCC(=O)N[C@@H](CC(C)C)C(=O)N[C@@H](CCCNC(=N)N)C(=O)N[C@@H](CCCNC(=N)N)C(=O)N[C@@H](Cc1ccc(O)cc1)C(=O)N[C@H](C(=O)N[C@@H](Cc1cnc[nH]1)C(=O)N[C@@H](CC(C)C)C(=O)N[C@@H](C)C(=O)N[C@@H](Cc1ccc(O)cc1)C(=O)N[C@@H](C)C(=O)N[C@H](C(N)=O)[C@@H](C)O)C(C)C)C[C@@H]3O[C@H]1C[C@H](N)[C@H](O)[C@H](C)O1 (X1-LRRYVHLAYAT-NH2) | Stable | Stable |  |  | 24.1 to 27.9 |  |  | 28.6 to 31.3 | 80 | Active |  | 
COc1cccc2c1C(=O)c1c(O)c3c(c(O)c1C2=O)C[C@@](O)(/C(C)=N/OCC(=O)N[C@@H](CC(C)C)C(=O)N[C@@H](CCCNC(=N)N)C(=O)N[C@@H](CCCNC(=N)N)C(=O)N[C@@H](Cc1ccc(O)cc1)C(=O)N[C@H](C(=O)N[C@@H](Cc1cnc[nH]1)C(=O)N[C@@H](CC(C)C)C(=O)N[C@@H](Cc1ccc(Cl)cc1)C(=O)N[C@@H](Cc1ccc(O)cc1)C(=O)N[C@@H](C)C(=O)N[C@H](C(N)=O)[C@@H](C)O)C(C)C)C[C@@H]3O[C@H]1C[C@H](N)[C@H](O)[C@H](C)O1 (X1-LRRYVHL[Phe(4-Cl)]YAT-NH2) | Stable | Stable | Metabolite_Detected | Soluble | 3.6 | Active | Metabolite_Detected | 31.3 to 34 |  |  | Toxic | 
COc1cccc2c1C(=O)c1c(O)c3c(c(O)c1C2=O)C[C@@](O)(/C(C)=N/OCC(=O)N[C@@H](CC(C)C)C(=O)N[C@@H](CCCNC(=N)N)C(=O)N[C@@H](CCCNC(=N)N)C(=O)N[C@@H](Cc1ccc(O)cc1)C(=O)N[C@H](C(=O)N[C@@H](Cc1cnc[nH]1)C(=O)N[C@@H](CC(C)C)C(=O)NCC(=O)N[C@@H](C)C(=O)N[C@@H](C)C(=O)N[C@H](C(N)=O)[C@@H](C)O)C(C)C)C[C@@H]3O[C@H]1C[C@H](N)[C@H](O)[C@H](C)O1 (X1-LRRYVHLGAAT-NH2) |  |  |  |  | > 100 |  |  | 27.4 to 30.1 |  |  |  | Active
COc1cccc2c1C(=O)c1c(O)c3c(c(O)c1C2=O)C[C@@](O)(/C(C)=N/OCC(=O)N[C@@H](CC(C)C)C(=O)N[C@@H](CCCNC(=N)N)C(=O)N[C@@H](CCCNC(=N)N)C(=O)N[C@@H](Cc1ccc(O)cc1)C(=O)N[C@H](C(=O)N[C@@H](Cc1cnc[nH]1)C(=O)N[C@@H](CC(C)C)C(=O)NCC(=O)N[C@@H](Cc1ccc(O)cc1)C(=O)N[C@@H](C)C(=O)N[C@@H](C)C(N)=O)C(C)C)C[C@@H]3O[C@H]1C[C@H](N)[C@H](O)[C@H](C)O1 (X1-LRRYVHLGYAA-NH2) |  |  |  |  | 70.9 |  |  | 28 to 30.7 |  |  |  | Active
